Test results reported in publication PMC6071421 (Journal of investigative medicine : the official …, 2017).

Molecular target: T1, FFA2 (GPR43; Ffar2) (Mus musculus, UniProt Q8VCK6)
T1 sequence (Q8VCK6 1-330): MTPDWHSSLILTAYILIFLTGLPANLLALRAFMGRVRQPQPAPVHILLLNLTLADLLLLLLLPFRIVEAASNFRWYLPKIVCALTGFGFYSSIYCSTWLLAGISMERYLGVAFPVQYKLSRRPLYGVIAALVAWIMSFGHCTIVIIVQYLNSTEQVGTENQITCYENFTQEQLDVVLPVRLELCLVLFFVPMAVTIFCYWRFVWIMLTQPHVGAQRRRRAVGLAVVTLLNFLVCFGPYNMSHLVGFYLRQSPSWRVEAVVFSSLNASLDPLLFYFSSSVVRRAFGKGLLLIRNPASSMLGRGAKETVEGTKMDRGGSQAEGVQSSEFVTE
Experiment: Ca2+ mobilization, Fluo-8, fluorometric imaging plate reader, beta TC3 cells
Format: cell-based
Conditions: agonist; endogenous receptor in beta TC3 cells; N = 13
In short: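 Mouse βTC3 β cells (express Ffar2 but not Ffar3) loaded with 5 μM Fluo-8 for 60 min at 37°C. Test compounds were added as serial dilutions, each concentration in quadruplicate, and fluorescence was read on a FLIPR. Response was delta F/f: (post-stimulation max − pre-stimulation min)/pre-stimulation min. pEC50 and Emax came from non-linear regression. Experiments were repeated in triplicate.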

pEC50: 2.32±0.21 -log M
SMILES: CC(=O)O [Acetate]
